# DTT redox prof: compounds producing H2O2 with reducing agent – biochemical, NIH compound library profiling, artefact control for MLSCN library redox annotation, primary screen; DTT-dependent redox cycling H2O2, phenol red/HRP absorbance; 100% = 100 µM peroxide control, 0% = buffer; activation, % at 10 µM; 200,000 compounds, 0.03% hits;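 active = activation of at least 50% relative to the plate's high and low controls in the primary single-dose screen; inactive = activation below 50%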;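 note: compound incubated with DTT at 0.8 mM final as the reducing agent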
# PMI act: activators of human PMI, primary screen, biochemical, fluorescence intensity, near-Km mannose 6-phosphate. Mannose-6-phosphate isomerase (Homo sapiens), P34949. purified human PMI, coupled resazurin fluorescence, 20 min; active compounds read high; 1 = vehicle control, 0 substrate-free wells. activation factor at 20 µM. 190,000 compounds, 0.005% hits. AID 1214, 2008;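 active = activation factor of 2 or more at 20 µM, relative to plate controls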
# Target sequence (P34949 whole entry, looked up): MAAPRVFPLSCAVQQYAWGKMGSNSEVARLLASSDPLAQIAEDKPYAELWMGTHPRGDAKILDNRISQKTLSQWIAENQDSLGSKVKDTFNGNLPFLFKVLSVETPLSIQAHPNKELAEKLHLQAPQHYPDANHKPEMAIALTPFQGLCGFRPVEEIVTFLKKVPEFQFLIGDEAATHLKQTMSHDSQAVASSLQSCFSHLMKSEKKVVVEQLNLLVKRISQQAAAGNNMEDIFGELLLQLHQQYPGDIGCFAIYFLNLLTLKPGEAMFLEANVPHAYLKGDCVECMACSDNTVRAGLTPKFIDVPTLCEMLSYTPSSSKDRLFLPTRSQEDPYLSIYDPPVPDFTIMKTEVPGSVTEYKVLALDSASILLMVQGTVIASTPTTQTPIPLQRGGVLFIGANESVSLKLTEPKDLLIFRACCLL
# Diaphorase act: compounds boosting diaphorase resazurin reduction – biochemical, uHTS, resorufin fluorescence, counter-screen for diaphorase-coupled primary assays, primary screen; Diaphorase/resazurin coupled assay, 16 min; active compounds read high; 1 = vehicle wells, 0 = NADH-free wells; activation factor at 20 µM; 190,000 compounds, 0.005% hits;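 active = diaphorase activity raised at least twofold by the compound at 20 µM; inactive = activation factor below 2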
#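 Assay system: Purified diaphorase enzyme from Clostridium kluyveri | Amount: Enzyme 0.07 U/mL final | Dosing: Compound 20 µM once, DMSO 1% | Timing: 16 min reaction at room temperature | Detection: Fluorescence, excitation 544 nm and emission 590 nm | Evaluation: Higher resorufin formation from activation or reduction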
# G6PDH counter: L. mesenteroides G6PDH inhibitors, counter-screen for G6PDH-coupled screening assays, biochemical, Leuconostoc mesenteroides enzyme; glucose-6-phosphate dehydrogenase [Leuconostoc mesenteroides]; Purified L. mesenteroides G6PDH, diaphorase/resazurin coupled fluorescence, 45 min; inhibition, % at 5 µM; 200,000 compounds, 0.12% hits; AID 1020, 2008; in the data active = inhibition above about 50%
# Diaphorase inh: diaphorase inhibitors and chemical oxidizers, primary screen, counter-screen for diaphorase-coupled primary assays, biochemical, uHTS, resorufin fluorescence. diaphorase resazurin-to-resorufin fluorescence, NADH, 16 min; bacterial (C. kluyveri) enzyme, not human. inhibition, % at 20 µM. 190,000 compounds, 0.69% hits;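 active = primary screen inhibition at 20 µM above a set limit, cut at about 50% in these data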;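 note: plate controls were DMSO with full reaction for no effect and wells lacking NADH for full effect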
#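 controls = No-NADH positive control and DMSO neutral control | system = Clostridium kluyveri diaphorase enzyme | timing = reaction incubation of 16 min at room temperature | signal = resorufin fluorescence 544/590 nm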
# PMI act satM6P: human PMI activators, high substrate, primary screen, biochemical, fluorescence intensity, near-saturating mannose 6-phosphate | Mannose-6-phosphate isomerase (Homo sapiens), P34949 | activation factor at 20 µM | 190,000 compounds, 0.34% hits | coupled PMI enzyme assay, resazurin fluorescence, 20 min; active compounds read high; 1 = untreated enzyme, 0 = substrate-free blank;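 active = activation factor of 2 or more at 20 µM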
#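 Test system: human PMI in coupled enzyme assay; Input: PMI at 15 ng/mL final; Medium: HEPES buffer, pH 7.4; Schedule: 20 min incubation at room temperature; Technique: resorufin fluorescence at Ex 544/Em 590 nm; Compound: 20 µM single dose; Probe or stimulus: Near-saturating mannose-6-phosphate, 1.0 mM.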
# * = called active by the depositor; . = no result given. Hits are enriched below; roughly 1.1% of the tested compounds scored in any of these assays.
SMILES,DTT redox prof,PMI act,Diaphorase act,G6PDH counter,Diaphorase inh,PMI act satM6P
O=C(Nc1nc2ccccc2s1)c1ccc(OCC2CCCO2)cc1 (stereo unspecified),0,0.8,0.9,-24,15,0.9
O=C(O)c1cccc(NS(=O)(=O)c2ccc(-c3ccc(S(=O)(=O)Nc4cccc(C(=O)O)c4)cc3)cc2)c1,-1,0.9,0.5,0,51*,0.5
Cc1cc(C)nc(-n2ncc3c2CC(c2cccc(Cl)c2)CC3=O)n1 (stereo unspecified),0,0.9,1,0,3,1
CCc1nn(CC(=O)Nc2ccc(Br)c(C)c2)c(=N)s1,0,1.2,1.3,6,-26,1.1
CCN(CC)c1nc2cc(C)ccc2cc1/C=C(\C#N)C(N)=O,-2,0.8,0.8,2,19,0.8
N#CC1=C2SCN(c3ccccc3)CN2C(=O)CC1c1c(Cl)cccc1Cl (stereo unspecified),-1,0.7,0.5,0,51*,0.8
CCc1ccccc1N1CSC2=C(C#N)C(c3cc(OC)c(OC)cc3OC)CC(=O)N2C1 (stereo unspecified),3,0.5,0.5,43,50*,0.9
CN(C)c1nc(N)c2ncc(=S)[nH]c2n1,1,1,0.5,15,52*,1.5
COc1ccc(CCN(C)CCCN2CC(c3ccccc3)CC2=O)cc1OC (stereo unspecified),0,1.1,1,0,-1,1.1
COc1ccc(NC2=NC(=S)N(c3ccccc3C)C23CCCCC3)cc1,-14,0.9,0.9,0,13,0.9
COc1ccc(CCNC(=O)c2ccc3c(=O)n(Cc4ccco4)c(=S)[nH]c3c2)cc1OC,1,0.9,0.5,1,51*,1.3
Cc1cc(C(=O)OCC(=O)NC2CCCCC2)c(C)o1,51*,1.1,1,2,3,1.1
CC(C(=O)Nc1ccncc1)(c1ccccc1)c1ccccc1,-1,1,1,15,0,0.9
CCCc1cc(=O)[nH]c(SCC(=O)NN(c2ccccc2)c2ccccc2)n1,0,1,1,12,2,1
CSC(=S)N/N=C/c1ccccc1,0,1,0.3,3,73*,1.1
CC(NC(=O)c1cccs1)c1nnc(SCc2ccc(Cl)cc2Cl)n1C (stereo unspecified),0,1,0.9,4,15,1
COc1cc(/C=N/Nc2ccc(Cl)cc2)ccc1OC(=O)c1cccs1,0,1.3,0.8,-24,24,2.3*
O=C1c2ccccc2-c2onc3ccc(N4CCCC4)c1c23,0,0.8,0.7,34,33,0.4
C#CCOCCOCCOCCNc1nc(N2CCN(C(=O)C(Cc3ccc(O)cc3)n3cc(C(N)C(C)CC)nn3)CC2)nc(N2CCN(C(=O)C(Cc3ccc(O)cc3)n3cc(C(N)C(C)CC)nn3)CC2)n1 (stereo unspecified),0,1.1,1.1,13,-6,1.1
COc1cc(C2CC(=O)N3CN(c4ccccc4C)CSC3=C2C#N)cc(OC)c1OC (stereo unspecified),-1,1,0.4,25,59*,0.9
C#CCOCCOCCOCCNc1nc(N2CCOCC2)nc(N2CCN(C(=O)[C@H](Cc3ccc(O)cc3)n3cc([C@@H](N)C(C)CC)nn3)CC2)n1 (stereo partly specified),0,1.2,0.2,9,79*,1.1
CCc1ccc(C(=O)NCc2ccc(Cl)cc2)cc1,0,0.8,0.9,16,6,0.9
COc1ccc(-n2c(O)c(/C=N/NS(=O)(=O)c3cccc([N+](=O)[O-])c3)c3ccccc3c2=O)cc1OC,0,1.5,1,6,4,2.1*
S=C(Nc1ccc2nsnc2c1)N1CCCCCC1,0,.,.,60*,.,.
CC(=O)c1cccc(NC(=O)COc2cc3oc(=O)c(CC(C)O)c(C)c3cc2Cl)c1 (stereo unspecified),0,1.1,1.1,-13,-6,1.1
SMILES,DTT redox prof,PMI act,Diaphorase act,G6PDH counter,Diaphorase inh,PMI act satM6P
Cc1ccc(/C=C2\SC(N3CCCC3)=NC2=O)cc1,-1,1,0.9,6,7,1
C=C1N(C)c2cc([N+](=O)[O-])c(N)cc2C1(C)C,0,0.1,0.3,44,75*,0.2
COc1ccc(CCNC(=O)c2ccc3c(SCC(=O)O)c4c(nc3c2)CCCC4)cc1OC,0,1.4,0.3,2,68*,1.5
COC(=O)c1ccccc1N/C=C1\CCc2c(c(C)nn2-c2ccccn2)C1=O,-5,0.1,0.3,26,74*,0.3
Cc1cc(=O)c2c(O)c(O)ccc2o1,1,0.2,0.3,50,72*,0.4
C/C(=N\NC(N)=O)c1ccc(-n2ccnc2)cc1,0,1.1,1,-8,1,1.1
COc1ccc(C2NC(=O)NC3=C2CCc2ccccc23)cc1 (stereo unspecified),2,0.3,0.3,18,74*,0.2
COCCNC(=S)Nc1ccc2[nH]c(=O)[nH]c2c1,0,1.3,0.6,7,35,1.4
FC(F)Oc1cccc(NC(=S)N2CCN(c3ccccn3)CC2)c1,0,0.3,0.3,0,70*,0.4
OCc1ccnc2c(O)cccc12,0,0.5,0.5,59*,48,0.4
Cc1ccc(-n2c3nc(=O)[nH]c(=O)c-3cc3cc([N+](=O)[O-])ccc32)cc1,0,1.1,0.3,-4,74*,1
CC1=C(C)/C(=N\OS(=O)(=O)c2ccccc2)C=CC1=O,0,0.2,0,34,100*,0.5
COc1ccccc1Nc1nnc(SCc2nnc(-c3cc(OC)c(OC)c(OC)c3)o2)s1,-1,0.9,0.5,-5,50*,0.9
Nn1cnnc1N/N=C\c1ccc(-c2ccccc2[N+](=O)[O-])o1,6,0.2,0.1,19,88*,0.3
Nc1cc(C(F)(F)F)ccc1Nc1ccccc1,-2,0.9,0.9,12,14,0.9
NC(=O)C1=C[C@@H](c2ccc(C(F)(F)F)cc2)C[C@@H](OCc2ccc(CO)cc2)O1,-1,0.7,0.5,14,52*,0.4
COc1cc(/C(C)=N/Nc2ccc(C(=O)O)cc2)cc(OC)c1OC,0,1.6,0.9,3,11,2.1*
